Our source for the self-cleavage values is the RNAGym collection of RNA variant scans (doi:10.1002/anie.201605470).

B1: Osa-1-4 twister ribozyme (parent)
chain: CCGCCUAACACUGCCAAUGCCGGUCCCAAGCCCGGAUAAAAGUGGAGGGGGCGG

This series covers variants of B1. Nature of the series: self-cleavage, relative activity (ratio to wild type); higher = more cleavage; co-transcriptional. An outline of the steps:
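Values are relative activity: the fraction cleaved, normalised to wild type. A doped DNA template for a 54-nucleotide twister ribozyme from Oryza sativa had 97 % wild-type base and 1 % of each other base at the 48 positions downstream of the cleavage site. The RNA was transcribed in vitro for 2 h at 37 °C so that it could cleave itself co-transcriptionally, then sequenced deeply, with cleavage status scored from the presence or absence of upstream sequence in reads.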
On to A17C C31A, for which the self-cleavage turned out to be 0.03.
Next, A17C C31G: 0.05; A17C C31U: 0.16.
Next, A16U G48U: 0.06.
Next, A16U G48A: 0.08; A16U G48C: 0.07; A16U A38U: 1.05.
As to A16U A38C, the self-cleavage stood at 1.
Next, A16U A38G: 0.94; A16U C15U: 0.18; A16U C15A: 0.35.
Next, A16U C15G: 0.31; A17C G42C: 0.21; A17C G42U: 0.57.
On to A17C G42A, for which the self-cleavage was found to be 0.5.
Next, A16U G44U: 0.92.
The figure for A16U G44C is 0.91; for A16U G44A it is 0.94.
Next, A17G A29G: 0.35; A17G A29U: 0.27.
Consider A17G A29C, for which the self-cleavage worked out at 0.07.
The figure for A16U G50A is 0.67; for A16U G50C it is 0.95.
For the variant A16U G50U, the self-cleavage amounted to 0.94.
The figure for A16U A41U is 0.97; for A16U A41C it is 0.93; for A16U A41G it is 0.36.
In the case of A16U A39U, the self-cleavage was 0.87.
Next, A16U A39G: 0.4.
The figure for A16U A39C is 0.93; for A17C G13U it is 0.02; for A17C G13C it is 0.04.
The figure for A17C G13A is 0.04; for A17C G45A it is 0.24.
As to A17C G45C, the self-cleavage stood at 0.05.
The figure for A17C G45U is 0.14; for A17C G50U it is 0.86; for A17C G50C it is 0.9.
Next, A17C G50A: 0.51; A17C A7C: 0.08.
The figure for A17C A7G is 0.1; for A17C A7U it is 0.06.
In the case of A16U C21U, the self-cleavage came out at 0.95.
As to A16U C21G, the self-cleavage came out at 0.05.
Next, A16U C21A: 0.66; A16G U37A: 0.87.
Next, A16G U37C: 1.03; A16G U37G: 1.02; A17C A46G: 0.05.
Next, A17C A46U: 0.05; A17C A46C: 0.05.
For A17C C27U, the self-cleavage amounted to 0.06.
Next, A17C C27G: 0.03; A17C C27A: 0.06; A17C C11U: 0.14.
The figure for A17C C11G is 0.05; for A17C C11A it is 0.06; for A17G A7C it is 0.08.
As for A17G A7U, the self-cleavage came out at 0.1.
With A17G A7G, the self-cleavage was 0.49.
Next, A16U C20G: 0.15; A16U C20A: 0.69.
The figure for A16U C20U is 0.89; for A16U G54C it is 0.88.
For A16U G54A, the self-cleavage is 0.93.
The figure for A16U G54U is 0.94.
Take A17G: the self-cleavage was 0.97.
Next, A17C: 0.76.
Next, A17C A40U: 0.16; A17C A40G: 0.28.
Take A17C A40C: the self-cleavage amounted to 0.06.
The figure for A16U U24A is 0.15; for A16U U24C it is 0.29; for A16U U24G it is 0.02.
As for A16U G23A, the self-cleavage came to 0.49.
The figure for A16U G23U is 0.09; for A16U G23C it is 0.06.
The figure for A16G U43A is 0.89.
The figure for A16G U43C is 0.53.
Turning to A16G U43G, the self-cleavage came out at 0.62.
For A16U U43C, the self-cleavage amounted to 0.36.
Next, A16U U43A: 0.85.
The figure for A16U U43G is 0.33; for A16U C31G it is 0.07.
With A16U C31A, the self-cleavage was 0.03.
Next, A16U C31U: 0.74; A16U G22A: 0.99.
Next, A16U G22U: 0.84; A16U G22C: 0.11.
Next, A16U G30C: 0.04; A16U G30A: 0.03.
On to A16U G30U, for which the self-cleavage is 0.03.
Next, A16U A7C: 0.04; A16U A7U: 0.06; A16U A7G: 0.27.
Next, A16U U12C: 0.47; A16U U12A: 0.92; A16U U12G: 0.16.
Consider A17C G51U, for which the self-cleavage was 0.22.
Next, A17C G51C: 0.13; A17C G51A: 0.32.
In the case of A17C G53A, the self-cleavage amounted to 0.86.
Next, A17C G53U: 0.36.
Next, A17C G53C: 0.1.
The figure for A17C U12G is 0.18.
In the case of A17C U12A, the self-cleavage turned out to be 0.15.
Regarding A17C U12C, the self-cleavage was 0.08.
The figure for A17C C33G is 0.04.
The figure for A17C C33U is 0.16; for A17C C33A it is 0.05; for A16U C52G it is 0.92.
The figure for A16U C52A is 0.97; for A16U C52U it is 0.92.
A16U A36G: the self-cleavage was determined as 0.97.
The figure for A16U A36U is 1.01; for A16U A36C it is 0.6.
The figure for A17G A36C is 0.82; for A17G A36G it is 0.99.
Next, A17G A36U: 1.01; A16U U37G: 1; A16U U37A: 0.83.
For the variant A16U U37C, the self-cleavage turned out to be 1.06.
The figure for A17C A8G is 0.12.
The figure for A17C A8C is 0.08.
Next, A17C A8U: 0.06; A17C G47U: 0.09.
Consider A17C G47A, for which the self-cleavage came out at 0.07.
Next, A17C G47C: 0.05; A17C C20A: 0.58.
Next, A17C C20U: 0.78; A17C C20G: 0.1; A17C A36C: 0.21.
The figure for A17C A36G is 0.75.
Consider A17C A36U, for which the self-cleavage was 0.66.
A17C A28C: the self-cleavage was determined as 0.6.
On to A17C A28G, for which the self-cleavage was 0.05.
Turning to A17C A28U, the self-cleavage is 0.29.
As to A16U G13A, the self-cleavage is 0.09.
Next, A16U G13C: 0.02; A16U G13U: 0.02.
Next, A16U A8G: 0.62.
Next, A16U A8C: 0.06; A16U A8U: 0.35; A17C U43C: 0.58.
With A17C U43A, the self-cleavage came out at 0.64.
The figure for A17C U43G is 0.26; for A16U G47A it is 0.24.
On to A16U G47U, for which the self-cleavage worked out at 0.2.
The figure for A16U G47C is 0.08; for A17C G54C it is 0.87; for A17C G54U it is 0.91.
As for A17C G54A, the self-cleavage stood at 0.9.
Consider A16U A28G, for which the self-cleavage worked out at 0.24.
Regarding A16U A28C, the self-cleavage is 0.91.
The figure for A16U A28U is 0.87; for A16U G34A it is 0.73.
Next, A16U G34U: 0.67.
The figure for A16U G34C is 0.51.
On to A17C C9U, for which the self-cleavage stood at 0.1.
The figure for A17C C9A is 0.08.
The figure for A17C C9G is 0.12.
With A17C G34U, the self-cleavage turned out to be 0.26.
The figure for A17C G34C is 0.14.
For the variant A17C G34A, the self-cleavage was 0.34.
The figure for A17C C26G is 0.07; for A17C C26U it is 0.19.
The figure for A17C C26A is 0.03.
